Laboratory results published in ChEMBL document CHEMBL1142133 (2007).
In brackets after ≈: the same amount, converted by molar mass.

Columns and labels:
[1] = system: Cryptococcus neoformans; experiment: Antifungal activity against flucytosine-resistant Cryptococcus neoformans 98.0176 at 0.125 ug/ml after 72 hrs by time-kill method; format: functional
Method in brief: (§1)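 Time-kill assay run as in the authors' earlier method. […] Read-out was log10 CFU/ml after 72 h incubation, compared with a drug-free control.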

[2] = system: Cryptococcus neoformans; experiment: Antifungal activity against flucytosine-resistant Cryptococcus neoformans 18476 at 0.125 ug/ml after 72 hrs by time-kill method; format: functional; method in brief: as §1
[3] = system: Cryptococcus neoformans; experiment: Antifungal activity against flucytosine-resistant Cryptococcus neoformans 550 at 0.19 ug/ml after 72 hrs by time-kill method; format: functional
[4] = system: Cryptococcus neoformans; experiment: Antifungal activity against flucytosine-resistant Cryptococcus neoformans 98.0673 at 0.125 ug/ml after 72 hrs by time-kill method; format: functional; method in brief: as §1
[5] = system: Cryptococcus neoformans; experiment: Antifungal activity against flucytosine-resistant Cryptococcus neoformans 99.1026 at 0.125 ug/ml after 72 hrs by time-kill method; format: functional
Method in brief: (§2)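 Time-kill assay on flucytosine-resistant isolates. […] Viable counts were taken as log10 CFU per ml after 72 h of incubation.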

[6] = system: Cryptococcus neoformans; experiment: Antifungal activity against flucytosine-resistant Cryptococcus neoformans 98.1121 at 0.125 ug/ml after 72 hrs by time-kill method; format: functional; method in brief: as §2
[7] = system: Cryptococcus neoformans; experiment: Antifungal activity against flucytosine-resistant Cryptococcus neoformans 276 at 0.125 ug/ml after 72 hrs by time-kill method; format: functional; method in brief: as §1
[8] = system: Cryptococcus neoformans; experiment: Antifungal activity against flucytosine-resistant Cryptococcus neoformans 280 at 0.125 ug/ml after 72 hrs by time-kill method; format: functional; method in brief: as §1
[9] = system: Cryptococcus neoformans; experiment: Antifungal activity against flucytosine-resistant Cryptococcus neoformans 533 at 0.125 ug/ml after 72 hrs by time-kill method; format: functional; method in brief: as §1
[10] = system: Cryptococcus neoformans; experiment: Antifungal activity against flucytosine-resistant Cryptococcus neoformans 98.0673 by checkerboard method; format: functional
[11] = system: Cryptococcus neoformans; experiment: Antifungal activity against flucytosine-resistant Cryptococcus neoformans 280 by checkerboard method; format: functional
[12] = system: Cryptococcus neoformans; experiment: Antifungal activity against flucytosine-resistant Cryptococcus neoformans 285 by checkerboard method; format: functional
[13] = system: Cryptococcus neoformans; experiment: Antifungal activity against flucytosine-resistant Cryptococcus neoformans 98.0176 by checkerboard method in presence of flucytosine; format: functional
[14] = system: Cryptococcus neoformans; experiment: Antifungal activity against flucytosine-resistant Cryptococcus neoformans 18476 by checkerboard method in presence of flucytosine; format: functional
[15] = system: Cryptococcus neoformans; experiment: Antifungal activity against flucytosine-resistant Cryptococcus neoformans 550 by checkerboard method in presence of flucytosine; format: functional
[16] = system: Cryptococcus neoformans; experiment: Antifungal activity against flucytosine-resistant Cryptococcus neoformans 99.1026 by checkerboard method in presence of flucytosine; format: functional
[17] = system: Cryptococcus neoformans; experiment: Antifungal activity against flucytosine-resistant Cryptococcus neoformans 18476 by checkerboard method; format: functional
[18] = system: Cryptococcus neoformans; experiment: Antifungal activity against flucytosine-resistant Cryptococcus neoformans 276 by checkerboard method in presence of flucytosine; format: functional
[19] = system: Cryptococcus neoformans; experiment: Antifungal activity against flucytosine-resistant Cryptococcus neoformans 533 by checkerboard method in presence of flucytosine; format: functional
[20] = system: Cryptococcus neoformans; experiment: Antifungal activity against flucytosine-resistant Cryptococcus neoformans 98.0176 by Etest method in presence of flucytosine; format: functional
[21] = system: Cryptococcus neoformans; experiment: Antifungal activity against flucytosine-resistant Cryptococcus neoformans 18476 by Etest method in presence of flucytosine; format: functional
[22] = system: Cryptococcus neoformans; experiment: Antifungal activity against flucytosine-resistant Cryptococcus neoformans 285 by Etest method in presence of flucytosine; format: functional
[23] = system: Cryptococcus neoformans; experiment: Antifungal activity against flucytosine-resistant Cryptococcus neoformans 550 by Etest method in presence of flucytosine; format: functional
[24] = system: Cryptococcus neoformans; experiment: Antifungal activity against flucytosine-resistant Cryptococcus neoformans 98.0673 by Etest method in presence of flucytosine; format: functional
[25] = system: Cryptococcus neoformans; experiment: Antifungal activity against flucytosine-resistant Cryptococcus neoformans 99.1026 by Etest method in presence of flucytosine; format: functional
[26] = system: Cryptococcus neoformans; experiment: Antifungal activity against flucytosine-resistant Cryptococcus neoformans 98.1121 by Etest method in presence of flucytosine; format: functional
[27] = system: Cryptococcus neoformans; experiment: Antifungal activity against flucytosine-resistant Cryptococcus neoformans 276 by Etest method in presence of flucytosine; format: functional
[28] = system: Cryptococcus neoformans; experiment: Antifungal activity against flucytosine-resistant Cryptococcus neoformans 280 by Etest method in presence of flucytosine; format: functional
[29] = system: Cryptococcus neoformans; experiment: Antifungal activity against flucytosine-resistant Cryptococcus neoformans 533 by Etest method in presence of flucytosine; format: functional
[30] = system: Cryptococcus neoformans; experiment: microbe, parasite or virus in culture
[31] = system: Cryptococcus neoformans; experiment: Antifungal activity against flucytosine-resistant Cryptococcus neoformans 550 by checkerboard method; format: functional
[32] = system: Cryptococcus neoformans; experiment: Antifungal activity against flucytosine-resistant Cryptococcus neoformans 99.1026 by checkerboard method; format: functional
[33] = system: Cryptococcus neoformans; experiment: Antifungal activity against flucytosine-resistant Cryptococcus neoformans 98.1121 by checkerboard method; format: functional
[34] = system: Cryptococcus neoformans; experiment: Antifungal activity against flucytosine-resistant Cryptococcus neoformans 276 by checkerboard method; format: functional
[35] = system: Cryptococcus neoformans; experiment: Antifungal activity against flucytosine-resistant Cryptococcus neoformans 533 by checkerboard method; format: functional
[36] = system: Cryptococcus neoformans; experiment: Antifungal activity against flucytosine-resistant Cryptococcus neoformans 98.0176 by checkerboard method; format: functional

`C[C@@H]1[C@H](O)[C@@H](C)/C=C/C=C/C=C/C=C/C=C/C=C/C=C/[C@H](O[C@@H]2O[C@H](C)[C@@H](O)[C@H](N)[C@@H]2O)C[C@@H]2O[C@](O)(C[C@@H](O)C[C@@H](O)[C@H](O)CC[C@@H](O)C[C@@H](O)CC(=O)O[C@H]1C)C[C@H](O)[C@H]2C(=O)O` [AMPHOTERICIN B] was tested. Which log10CFU/ml [1] did it give?
Its log10CFU/ml is 6.5.

What about the log10CFU/ml [2] of the same molecule?
The log10CFU/ml was 6.7.

What about the log10CFU/ml [3] of the same molecule?
The log10CFU/ml was 7.2.

And the log10CFU/ml [4]?
The log10CFU/ml was 7.2.

What about the log10CFU/ml [5] of the same molecule?
Its log10CFU/ml is 5.2.

What about the log10CFU/ml [6] of the same molecule?
Its log10CFU/ml is 1.5.

And the log10CFU/ml [7]?
Its log10CFU/ml is 7.3.

What about the log10CFU/ml [8] of the same molecule?
Its log10CFU/ml is 5.6.

And the log10CFU/ml [9]?
The log10CFU/ml was 7.4.

And the MIC [10]?
Its MIC is 1 µg/mL.

And the MIC [11]?
The MIC was 1 µg/mL.

And the MIC [12]?
The MIC was 1 µg/mL.

What about the MIC [13] of the same molecule?
The MIC was 0.12 µg/mL.

And the MIC [14]?
Its MIC is 0.12 µg/mL.

What about the MIC [15] of the same molecule?
Its MIC is 0.06 µg/mL.

What about the MIC [16] of the same molecule?
The MIC was 0.06 µg/mL.

And the MIC [17]?
Its MIC is 0.25 µg/mL.

What about the MIC [18] of the same molecule?
Its MIC is 0.06 µg/mL.

And the MIC [19]?
Its MIC is 0.12 µg/mL.

What about the MIC [20] of the same molecule?
Its MIC is 0.094 µg/mL.

What about the MIC [21] of the same molecule?
Its MIC is 0.094 µg/mL.

And the MIC [22]?
The MIC was 0.095 µg/mL.

And the MIC [23]?
The MIC was 0.094 µg/mL.

And the MIC [24]?
The MIC was 0.094 µg/mL.

And the MIC [25]?
Its MIC is 0.094 µg/mL.

What about the MIC [26] of the same molecule?
The MIC was 0.094 µg/mL.

What about the MIC [27] of the same molecule?
The MIC was 0.094 µg/mL.

What about the MIC [28] of the same molecule?
Its MIC is 0.094 µg/mL.

And the MIC [29]?
The MIC was 0.094 µg/mL.

And the MIC [30]?
The MIC was 0.25 µg/mL (≈ 0.271 µM).

With `O=c1[nH]cc(F)c(=O)[nH]1` [FLUOROURACIL] as the molecule, how does the MIC [31] read?
Its MIC is 0.5 µg/mL.

And the MIC [10]?
Its MIC is 16 µg/mL.

And the MIC [32]?
Its MIC is 8 µg/mL.

What about the MIC [33] of the same molecule?
The MIC was 256 µg/mL.

What about the MIC [34] of the same molecule?
Its MIC is 256 µg/mL.

What about the MIC [11] of the same molecule?
Its MIC is 256 µg/mL.

What about the MIC [35] of the same molecule?
Its MIC is 256 µg/mL.

And the MIC [12]?
Its MIC is 4 µg/mL.

What about the MIC [36] of the same molecule?
The MIC was 0.008 µg/mL.

And the MIC [17]?
Its MIC is 0.25 µg/mL.
